Measured values: ChEMBL document CHEMBL4304759, “Identifying Novel Anti-Osteoporosis Leads with a Chemotype-Assembly Approach” (J Med Chem, 2019)
Active and inactive are the calls of the source. No cut-off for these calls is given here.

What was measured:
BMDM [1] = test: Anti-osteoporosis activity in C57BL/6 mouse bone marrow macrophages assessed as inhibition of M-CSF/RANKL-induced osteoclast differentiation supplemented with fresh medium containing compounds every 2 days for 5 measured post-last dose by TRAP staining based assay; type: functional, cell-based
Method in brief: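 Mouse (C57BL/6, 6-week) BMMs were plated at 6×10³ cells/well with M-CSF 30 ng/mL overnight, then given complete α-MEM with M-CSF and GST-rRANKL 100 ng/mL plus compound at varied concentrations, refreshed every 2 days. At day 5 cells were fixed in 4% paraformaldehyde and TRAcP-stained; TRAcP+ cells with >3 nuclei were counted.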

BMDM [2] = test: Anti-osteoporosis activity in C57BL/6 mouse bone marrow macrophages assessed as inhibition of M-CSF/RANKL-induced osteoclast differentiation by measuring reduction in TRAcP gene expression at 0.1 uM supplemented with fresh medium containing compounds every 2 days for 5 by trizol-reagent based RT-PCR analysis; type: functional, cell-based
Method in brief: (§1)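 BMMs from femur/tibia of six-week-old C57BL/6 mice, seeded at 1×10^5 cells/well in complete α-MEM (10% FBS) with M-CSF 30 ng/mL and GST-rRANKL 100 ng/mL, with or without compound at 0.1 μM for 5 days. RNA extracted with TRIzol, reverse-transcribed, then qPCR with SYBR-type premix: 40 cycles of 95 °C 10 s, 56 °C 10 s, 72 °C 30 s.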

BMDM [3] = test: Anti-osteoporosis activity in C57BL/6 mouse bone marrow macrophages assessed as inhibition of M-CSF/RANKL-induced osteoclast differentiation by measuring reduction in c-FOS gene expression at 0.1 uM supplemented with fresh medium containing compounds every 2 days for 5 by trizol-reagent based RT-PCR analysis; type: functional, cell-based; method in brief: as §1
BMDM [4] = test: Anti-osteoporosis activity in C57BL/6 mouse bone marrow macrophages assessed as inhibition of M-CSF/RANKL-induced osteoclast differentiation by measuring reduction in MMP9 gene expression at 0.1 uM supplemented with fresh medium containing compounds every 2 days for 5 by trizol-reagent based RT-PCR analysis; type: functional, cell-based; method in brief: as §1
BMDM [5] = test: Anti-osteoporosis activity in C57BL/6 mouse bone marrow macrophages assessed as inhibition of M-CSF/RANKL-induced osteoclast differentiation by measuring reduction in NFATc1 gene expression at 0.1 uM supplemented with fresh medium containing compounds every 2 days for 5 by trizol-reagent based RT-PCR analysis; type: functional, cell-based; method in brief: as §1
BMDM [6] = test: Anti-osteoporosis activity in C57BL/6 mouse bone marrow macrophages assessed as inhibition of M-CSF/RANKL-induced osteoclast differentiation by measuring reduction in hydroxyapatite resorption at 0.01 to 1 uM measured after 48 hrs by microscopic analysis; type: functional, cell-based
Method in brief: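 BMMs were driven to mature osteoclasts with GST-rRANKL plus M-CSF (30 ng/mL) on collagen-coated plates. Equal numbers were reseeded onto hydroxyapatite-coated wells with GST-rRANKL/M-CSF, with or without compound, for 48 h. Cells were bleached off, resorbed areas imaged by inverted microscope, and percent surface resorbed quantified.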

C3H 10T1/2 [7] = test: Osteogenic activity in mouse C3H10T1/2 cells assessed as effect on osteogenic medium-induced osteoblast differentiation by measuring calcium deposition at 0.1 to 10 uM after 14 days by alizarin red dye-based assay; type: cell-based; settings: c3h 10t1/2, 336 h
Method in brief: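 C3H10T1/2 cells were seeded at 5×10^4 cells/cm² in α-MEM with 10% FBS for 24 h. Osteogenic induction used medium with 5% FBS, 10⁻⁷ M dexamethasone, 50 μM ascorbic acid and 10 mM β-glycerol-phosphate, with or without compound, for 14 days. Cells were fixed in 4.0% formaldehyde and stained with 0.1% Alizarin red (pH 4.4) for 5 min at room temperature.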

C3H 10T1/2 [8] = test: Cytotoxicity against mouse C3H10T1/2 cells assessed as effect on cell viability at 0.1 to 100 uM measured after 48 to 72 hrs by CCK8 assay; type: cell-based; settings: c3h 10t1/2, 100 µM
Method in brief: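 C3H10T1/2 cells in log phase were seeded at 6×10^3 per well and held 24 h. They were then exposed to DMSO vehicle or compound at 0.1–100 μM for 48 h or 72 h. CCK-8 was added for 30 min at 37 °C and absorbance read at 450 nm.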

Rattus norvegicus [9] = test: Anti-osteoporosis activity in ovariectomized Sprague-Dawley rat assessed as reduction in femur bone mass loss at 10 mg/kg/day, po for 3 months measured post-last dose by micro-CT analysis; type: functional, organism-based
Rattus norvegicus [10] = test: Anti-osteoporosis activity in ovariectomized Sprague-Dawley rat assessed as femur bone mineral density loss at 10 mg/kg/day, po for 3 months measured post-last dose by dual energy X-ray absorptiometry (RVb = 19%); type: functional
Rattus norvegicus [11] = test: Anti-osteoporosis activity in ovariectomized Sprague-Dawley rat assessed as reduction in serum CTX1 level at 10 mg/kg/day, po for 3 months measured post-last dose; type: functional, organism-based
Rattus norvegicus [12] = test: Anti-osteoporosis activity in ovariectomized Sprague-Dawley rat assessed as reduction in serum osteocalcin level at 10 mg/kg/day, po for 3 months measured post-last dose; type: functional, organism-based
Rattus norvegicus [13] = test: Anti-osteoporosis activity in ovariectomized Sprague-Dawley rat assessed as reduction in serum PINP level at 10 mg/kg/day, po for 3 months measured post-last dose; type: functional, organism-based
Rattus norvegicus [14] = test: Effect on serum RANKL level in ovariectomized Sprague-Dawley rat at 10 mg/kg/day, po for 3 months measured post-last dose; type: organism-based; settings: in vivo
[15] = Toxicity in ovariectomized Sprague-Dawley rat assessed as effect on total cholesterol level at 10 mg/kg/day, po for 3 months measured post-last dose; type: organism-based; settings: in vivo
[16] = Toxicity in ovariectomized Sprague-Dawley rat assessed as effect on total triglyceride level at 10 mg/kg/day, po for 3 months measured post-last dose; type: organism-based; settings: in vivo
[17] = Toxicity in ovariectomized Sprague-Dawley rat assessed as effect on alanine aminotransferase level at 10 mg/kg/day, po for 3 months measured post-last dose; type: organism-based; settings: in vivo
[18] = Toxicity in ovariectomized Sprague-Dawley rat assessed as effect on aspartate transaminase level at 10 mg/kg/day, po for 3 months measured post-last dose; type: organism-based; settings: in vivo
[19] = Toxicity in ovariectomized Sprague-Dawley rat assessed as effect on alkaline phosphatase level at 10 mg/kg/day, po for 3 months measured post-last dose; type: organism-based; settings: in vivo
[20] = Toxicity in ovariectomized Sprague-Dawley rat assessed as effect on blood urea nitrogen level at 10 mg/kg/day, po for 3 months measured post-last dose; type: organism-based; settings: in vivo
[21] = Toxicity in ovariectomized Sprague-Dawley rat assessed as effect on creatinine level at 10 mg/kg/day, po for 3 months measured post-last dose; type: organism-based; settings: in vivo
[22] = Cardiotoxicity in ovariectomized Sprague-Dawley rat assessed as effect on heart at 10 mg/kg/day, po for 3 months measured post-last dose; type: toxicity, organism-based; settings: in vivo
[23] = Hepatotoxicity in ovariectomized Sprague-Dawley rat assessed as effect on liver at 10 mg/kg/day, po for 3 months measured post-last dose; type: toxicity, organism-based; settings: in vivo
[24] = Toxicity in ovariectomized Sprague-Dawley rat assessed as effect on spleen at 10 mg/kg/day, po for 3 months measured post-last dose; type: organism-based; settings: in vivo
[25] = Pulmonary toxicity in ovariectomized Sprague-Dawley rat assessed as effect on lung at 10 mg/kg/day, po for 3 months measured post-last dose; type: organism-based; settings: in vivo
[26] = Renal toxicity in ovariectomized Sprague-Dawley rat assessed as effect on kidney at 10 mg/kg/day, po for 3 months measured post-last dose; type: organism-based; settings: in vivo
[27] = Toxicity in ovariectomized Sprague-Dawley rat assessed as effect on uterus at 10 mg/kg/day, po for 3 months measured post-last dose; type: organism-based; settings: in vivo
[28] = Toxicity in ovariectomized Sprague-Dawley rat assessed as effect on thymus at 10 mg/kg/day, po for 3 months measured post-last dose; type: organism-based; settings: in vivo

Q: With `O=C(Cn1cc(-c2ccncc2)nn1)Nc1nccs1` as the molecule, how does the inhibition (BMDM [1]) read?
A: The inhibition was “Dose-dependent effect”.

Q: What about the IC50 (BMDM [1]; C57BL/6, BMDM, 5 days) of the same molecule?
A: Its IC50 is 2 nM.

Q: What about the inhibition (BMDM [2]) of the same molecule?
A: The inhibition was “Active”.

Q: What about the inhibition (BMDM [3]) of the same molecule?
A: The inhibition was “Active”.

Q: What about the inhibition (BMDM [4]) of the same molecule?
A: The inhibition was “Active”.

Q: And the inhibition (BMDM [5])?
A: The inhibition was “Active”.

Q: And the inhibition (BMDM [6])?
A: The inhibition was “Active”.

Q: What about the Activity (C3H 10T1/2 [7]) of the same molecule?
A: Its Activity is “Non-Toxic”.

Q: What about the Activity (C3H 10T1/2 [8]) of the same molecule?
A: Its Activity is “Non-Toxic”.

Q: And the Activity (Rattus norvegicus [9])?
A: Its Activity is “inactive”.

Q: What about the Activity (Rattus norvegicus [10]) of the same molecule?
A: Its Activity is 8%.

Q: And the Activity (Rattus norvegicus [11])?
A: Its Activity is “Active”.

Q: What about the Activity (Rattus norvegicus [12]) of the same molecule?
A: Its Activity is “Active”.

Q: And the Activity (Rattus norvegicus [13])?
A: The Activity was “Active”.

Q: What about the Activity (Rattus norvegicus [14]) of the same molecule?
A: Its Activity is “Non-Toxic”.

Q: What about the Activity [15] of the same molecule?
A: The Activity was “Non-Toxic”.

Q: And the Activity [16]?
A: Its Activity is “Non-Toxic”.

Q: What about the Activity [17] of the same molecule?
A: Its Activity is “Non-Toxic”.

Q: What about the Activity [18] of the same molecule?
A: Its Activity is “Non-Toxic”.

Q: What about the Activity [19] of the same molecule?
A: Its Activity is “Non-Toxic”.

Q: What about the Activity [20] of the same molecule?
A: The Activity was “Non-Toxic”.

Q: And the Activity [21]?
A: The Activity was “Non-Toxic”.

Q: And the Activity [22]?
A: Its Activity is “Non-Toxic”.

Q: And the Activity [23]?
A: Its Activity is “Non-Toxic”.

Q: And the Activity [24]?
A: The Activity was “Non-Toxic”.

Q: And the Activity [25]?
A: Its Activity is “Non-Toxic”.

Q: What about the Activity [26] of the same molecule?
A: The Activity was “Non-Toxic”.

Q: What about the Activity [27] of the same molecule?
A: The Activity was “Non-Toxic”.

Q: What about the Activity [28] of the same molecule?
A: Its Activity is “Non-Toxic”.
